Screening data: PubChem BioAssay, Sanford-Burnham Center for Chemical Genomics
MPTP block: permeability transition pore inhibition; inhibition, % at 10 µM; AID 602449; 360,000 compounds, 1.4% hits; isolated mouse mitochondria, Ca2+ swelling absorbance, 30 min;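 active = inhibition of 50% or more, scaled per plate between neutral and stimulator controls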;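 also: 0% = DMSO wells given calcium and 100% = 1 mM EGTA wells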
NR3A LBD binder: modulators (binders) of human NR3A ligand-binding domain. NR3A LBD differential scanning fluorimetry, Tm shift; 0% = protein alone, 100% = glycine-bound protein. 340,000 compounds, 2.5% hits. Tm shift relative to glycine control, % at 25 µM;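 active = melting temperature shift of at least 10% of the positive control shift, at one fixed dose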
EBI2 block: EBI2 (human) antagonism | inhibition, % at 5 µM | P32249 | 360,000 compounds, 0.81% hits | EBI2 beta-arrestin recruitment, luminescence, 7a,25-OHC stimulated; in the data active = inhibition above about 38%;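 also: enzyme fragment complementation signal reports receptor beta-arrestin coupling in cells; 0% = agonist plus DMSO wells and 100% = wells without agonist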
Target sequence (P32249 whole entry, looked up, the tested form may be a part): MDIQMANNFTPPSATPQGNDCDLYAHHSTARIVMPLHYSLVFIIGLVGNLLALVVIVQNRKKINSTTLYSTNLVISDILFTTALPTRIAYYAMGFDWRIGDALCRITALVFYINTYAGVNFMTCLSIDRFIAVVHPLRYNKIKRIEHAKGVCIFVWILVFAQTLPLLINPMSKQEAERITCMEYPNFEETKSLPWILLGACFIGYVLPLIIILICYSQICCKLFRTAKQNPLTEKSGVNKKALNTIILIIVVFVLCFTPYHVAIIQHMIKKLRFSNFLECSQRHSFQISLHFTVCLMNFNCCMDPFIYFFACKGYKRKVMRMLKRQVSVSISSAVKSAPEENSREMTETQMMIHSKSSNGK
SENP1 FRET inh: SENP1 (human) catalytic domain inhibition. Q9P0U3. recombinant SENP1 catalytic domain, CyPet-SUMO1-YPet FRET cleavage. inhibition, % at 10 µM. 360,000 compounds, 0.21% hits. AID 624204;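 active = inhibition at least 30% at 10 µM, raw YFP signal under a set limit, fluorescence ratio 0.5 to 1.5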;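 also: 0% = enzyme with DMSO and 100% = no enzyme wells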
Target sequence (Q9P0U3 419-644 limits assumed): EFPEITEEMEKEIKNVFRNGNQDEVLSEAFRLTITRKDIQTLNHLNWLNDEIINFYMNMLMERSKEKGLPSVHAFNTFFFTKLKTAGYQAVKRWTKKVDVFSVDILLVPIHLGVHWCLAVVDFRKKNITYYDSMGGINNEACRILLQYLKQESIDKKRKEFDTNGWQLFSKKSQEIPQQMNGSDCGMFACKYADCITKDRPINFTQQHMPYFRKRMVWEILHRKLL
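Controls: no-enzyme wells low, DMSO-plus-enzyme wells high control. Test system: human recombinant His6-tagged SENP1 catalytic domain enzyme. Reagent: SFCypet-SUMO1-SFYpet FRET protein substrate, 25 nM final. Doses: one dose per compound, 10 µM, 0.5% DMSO. Detection: FRET, CFP and YFP emission. Timing: 50 min reaction at room temperature.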
EBI2 antag conf: confirmation of human EBI2 receptor antagonists | shares compounds with EBI2 block | EBI2 beta-arrestin luminescence, 7a,25-OHC antagonism | inhibition, % at 5 µM | 2,400 compounds, 29% hits;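 active = inhibition of at least 50%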
EBI2 ag: EBI2 agonism counter-screen; shares compounds with EBI2 block; EBI2-expressing cells, agonist mode, luminescence, 60 min; 0% vehicle, 100% 7α,25-dihydroxycholesterol control; activation, % at 5 µM; 2,400 tested, under 10 active;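 active = activation of at least 50%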
bGal cs: counter-screen for EBI2 antagonists: E. coli beta-galactosidase inhibition. shares compounds with EBI2 block. purified beta-galactosidase, luminescent Galacton Star, 15 min. inhibition, % at 5 µM. 2,400 compounds, 1% hits. AID 652176;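 active = replicate-average signal at least 3 plate SD below neutral wells, shown as high inhibition, flagging enzyme-inhibiting false positives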;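 also: 0% = DMSO wells with enzyme and 100% = wells lacking enzyme; higher means stronger loss of beta-gal luminescence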
* marks the source's active call; other numbers are inactive results; · = no result given. Sampled rows, rich in hits. Any-hit rate of the full collection: about 4.4%.

SMILES	MPTP block	NR3A LBD binder	EBI2 block	SENP1 FRET inh	EBI2 antag conf	EBI2 ag	bGal cs
Clc1cccc(/C=N/N2CCN(Cc3ccccc3)CC2)c1	1.4	0.1	8.5	-0.1	·	·	·
Cc1cccc(NS(=O)(=O)c2ccc3[nH]c(=O)cc(C(=O)OC(C)C(=O)Nc4ccc([N+](=O)[O-])cc4)c3c2)c1 (centres undefined)	2.9	11.1*	46.6*	2.2	38.2	-0.5	8.9
O=C(Nc1cccc(C(F)(F)F)c1)C1Cc2c(-c3ccccc3)ccnc2O1 (centres undefined)	2.1	·	-3.9	-1.4	·	·	·
O=c1onc(-c2ccccc2)n1Cc1ccc([N+](=O)[O-])cc1	0.4	·	-6.4	3.0	·	·	·
COc1ccccc1N(CC(=O)Nc1cccnc1)S(=O)(=O)c1ccccc1	-0.2	0.1	-8.8	2.9	·	·	·
O=C(/C=C/c1cccc(F)c1)N1CCN(c2ccccn2)CC1	1.6	-1.3	76.9*	-1.5	61.3*	0.3	-5.6
Cc1cc(C)n2nc(SCC(=O)Nc3ccc(F)cc3[N+](=O)[O-])nc2n1	0.2	1.1	-2.4	-1.9	·	·	·
Cc1ccc(S(=O)(=O)N2CCN(C(=O)/C=C/c3ccccc3)CC2)cc1C	0.2	-1.2	88.9*	1.0	76.2*	-1.2	-7.5
O=C1CCCc2c1[nH]c1ccccc21	-0.5	-2.8	-8.7	-9.1	·	·	·
O=C(/C=C/c1ccc(Cl)c(C(F)(F)F)c1)N1CCN(c2ccccn2)CC1	1.0	-1.3	47.6*	-0.8	37.0	0.6	3.0
Cc1ccc(CSCCNC(=O)/C=C/c2ccc(Cl)cc2)cc1	13.0	-1.7	53.1*	1.0	29.2	2.0	-1.3
O=C(COc1ccc(Br)cc1)N1CCN(c2ncccn2)CC1	0.0	-2.6	93.9*	-1.4	78.7*	0.2	1.5
Cc1ccc(SCC(=O)N2CCN(c3ccccn3)CC2)cc1	0.4	2.2	73.0*	4.5	50.2*	2.7	4.0
C=CCN1C(=O)/C(=C/c2ccccc2)S/C1=N/c1nccs1	2.6	1.5	57.1*	-47.5	46.5	2.6	4.3
COc1ccccc1N1CCN(C(=O)/C=C/c2ccco2)CC1	0.1	-1.3	7.0	-4.8	·	·	·
Cc1cc(C)n(CC(=O)c2ccc(Br)cc2)c(=O)c1C#N	-0.1	-1.3	2.1	0.7	·	·	·
N#Cc1cc2nc(O)c(O)nc2cc1[N+](=O)[O-]	-0.2	-4.2	-8.8	-1.4	·	·	·
COc1ccc(C(c2nnnn2-c2ccc(OC)cc2)N2CCN(C/C=C/c3ccccc3)CC2)cc1 (centres undefined)	-0.9	·	63.0*	-1.8	30.5	-1.0	-4.9
Cc1ccc(OCC(=O)N2CCC3(CC2)CC(=O)c2ccccc2O3)cc1	1.0	-2.3	86.3*	0.0	59.8*	1.2	5.5
CC(=O)Oc1ccc(N(C(C)=O)S(=O)(=O)c2ccc3ccccc3c2)cc1	0.6	8.4	-11.2	1.5	·	·	·
CCCCn1c2ccc(F)cc2c2nnc(SCCN3CCOCC3)nc21	-0.1	-1.1	63.4*	1.9	30.8	0.4	9.2
O=C(O)c1ccc(N/N=C/c2ccc(-c3cccc(Cl)c3)o2)cc1	4.8	-7.1	3.7	-46.1	·	·	·
Cc1[nH]c2ccc(-c3nnc(SCC(=O)N4CCCc5ccccc54)o3)cc2c1C	5.6	1.4	50.9*	-2.7	46.9	2.8	4.6
COc1ccccc1CNC(=O)c1cc(C)nc2ccccc12	-2.5	2.0	-0.6	-2.1	·	·	·
CN1CCN(c2ccccc2NC(=O)c2ccc(-c3ccccc3)cc2)CC1	45.8	2.2	-3.3	-0.9	·	·	·
SMILES	MPTP block	NR3A LBD binder	EBI2 block	SENP1 FRET inh	EBI2 antag conf	EBI2 ag	bGal cs
CCCCn1nnnc1C(c1cccs1)N1CCN(C/C=C/c2ccccc2)CC1 (centres undefined)	0.4	·	43.7*	-3.4	8.7	1.2	6.4
O=C(COc1ccc2ccccc2c1)N1CCN(C(=O)c2cccnc2)CC1	-1.6	1.9	78.5*	-0.8	63.6*	-0.5	-15.9
O=C1CC2(CCN(C(=O)c3ccc(Br)cc3)CC2)Oc2ccccc21	1.6	0.2	54.1*	1.4	36.7	0.0	3.1
COc1ccc(N=Nc2cnc(C)nc2-c2ccccc2)cc1	2.7	3.9	3.9	4.3	·	·	·
CCN1CCN(C(=O)c2cc(=O)c3cc(C)ccc3o2)CC1	-2.1	-3.8	66.9*	-0.2	42.1	0.2	8.6
COC(=O)c1cc(C(=O)OCC(=O)NC2CCS(=O)(=O)C2)cc([N+](=O)[O-])c1 (centres undefined)	-0.9	-0.5	3.9	1.2	·	·	·
OCCCNc1cc(-c2ccccc2)nc2cc(-c3ccc(F)cc3)nn12	1.2	-3.9	55.0*	-106.2	49.1	-0.7	-6.3
O=C1C=C(c2ccc3ncccc3c2)C[C@@H](c2ccc3c(c2)OCO3)C1	0.7	1.8	66.3*	1.9	44.7	-0.8	-4.5
CCn1cc(S(=O)(=O)NCc2ccccc2Br)cn1	-0.3	-0.3	-5.8	1.8	·	·	·
COc1cc(C(=O)Nc2cccc(-c3nc4ccccc4o3)c2C)cc(OC)c1OC	-1.7	2.2	21.3	0.4	·	·	·
CCOC(=O)CSc1ccc(-c2nc3ccccc3[nH]2)cn1	0.5	-6.0	4.5	-1.3	·	·	·
CCOC(=O)C1(CC2CCCCO2)CCN(C(=O)Nc2ccc(SC)cc2)CC1 (centres undefined)	-0.6	-8.2	40.4*	1.1	18.8	0.7	2.2
O=C(Nc1ccon1)c1cc2c(s1)CCCC2	-2.1	6.4	-6.2	1.8	·	·	·
Cc1cccc(NC(=O)c2ccc(F)c(S(=O)(=O)NCc3ccco3)c2)c1	0.4	-2.8	1.8	-1.0	·	·	·
COC(=O)[C@@]1(Cc2ccc(OC)cc2)[C@@H]2C(=CC(=O)[C@H]2CC(=O)C(=O)N2CCCC2)CN1C(=O)c1ccccc1	-1.0	3.9	47.4*	-3.6	61.2*	0.5	2.4
C(=C\c1ccccc1)/CN1CCN(C(c2cc3ccccc3o2)c2nnnn2C2CCCC2)CC1 (centres undefined)	3.1	·	51.5*	0.6	6.6	0.6	3.6
COc1ccccc1N1CCN(C(=O)/C=C/c2cccs2)CC1	-0.8	-4.7	47.6*	-0.3	41.4	1.9	1.4
Cc1ccccc1OCCC(=O)N1CCN(S(=O)(=O)c2ccc(Br)cc2)CC1	-0.2	-1.2	43.8*	2.2	32.3	-0.9	-15.2
Cc1ccc(C)c(N2CCN(C(=O)c3cc4c(C)nc5ccccc5c4o3)CC2)c1	-1.5	-1.9	87.9*	-2.9	60.1*	-0.8	-11.7
CC(C)CCNC(=O)C(=O)NCC1OCCCN1S(=O)(=O)c1cccs1 (centres undefined)	0.2	-1.2	-15.7	1.7	·	·	·
CCOc1cccc2sc(N3CCN(C(=O)c4ccc5ncsc5c4)CC3)nc12	-0.7	1.2	44.7*	1.7	30.4	2.4	-1.0
Cc1ccc(C)c(NC(=O)C2CC(O)CN2C(=O)Oc2ccccc2)c1 (centres undefined)	-1.0	-0.4	2.1	0.9	·	·	·
CCc1nc2ccc(C(=O)Nc3ccc4c(c3)OCC(=O)N4)cn2c1N(C)Cc1nccn1C	2.7	·	-12.7	-12.4	·	·	·
